{"source": "paper PMC5008228", "about": "(Journal of Parkinson's Disease, 2016)", "type_in_all_cases": "in vivo, human", "key": {"PDD or DLB participants [1]": {"test_system": "PDD or DLB participants", "assay": "Mini Mental State Examination", "conditions": "for MMSE score: individual participants; for MMSE score, AVG: group AVG (Screening AVG 15.4); for Average increase in MMSE: six months (24-week) compared to baseline"}, "PDD or DLB participants [2]": {"test_system": "PDD or DLB participants", "assay": "Scales for Outcomes in Parkinson's disease-Cognition", "conditions": "for SCOPA-Cog (**/43) score: individual participants; for Average increase in SCOPA-Cog: six months compared to baseline"}, "PDD or DLB participants [3]": {"test_system": "PDD or DLB participants", "assay": "Safety and tolerability, adverse events"}, "PDD or DLB participants [4]": {"test_system": "PDD or DLB participants", "assay": "QTc interval by EKG", "conditions": "returned to normal range in subsequent visits"}, "PDD or DLB participants [5]": {"test_system": "PDD or DLB participants", "assay": "Laboratory blood chemistry", "conditions": "150 mg group", "outline": "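PDD or DLB participants (n = 5 at 150 mg, n = 7 at 300 mg) took oral doses daily for 24 weeks. Blood chemistry (lipids, phosphate, bilirubin, electrolytes, lipase, α-amylase, ALT, AST) plus CBC with differential were drawn every two weeks for the first two months, then monthly. EKGs and physical/neurological exams were done at the same visits.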"}, "homovanillic acid (HVA)": {"test_system": "homovanillic acid (HVA)", "assay": "HVA measurement by ELISA"}, "α-synuclein": {"test_system": "α-synuclein", "assay": "α-synuclein sandwich ELISA in CSF and plasma", "conditions": "for Plasma α-synuclein vs baseline: 2 months"}, "DJ-1": {"test_system": "DJ-1", "assay": "Neurodegenerative disease magnetic bead panel, DJ-1"}, "S100B": {"test_system": "S100B", "assay": "Neurodegenerative disease magnetic bead panel, S100B"}, "[6]": {"test_system": "Neuron Specific Enolase (NSE)", "assay": "Neurodegenerative disease magnetic bead panel, NSE", "conditions": "6 months"}, "total tau": {"test_system": "total tau", "assay": "Neurodegenerative disease magnetic bead panel, total tau and p-tau181"}, "Aβ40": {"test_system": "Aβ40", "assay": "Neurodegenerative disease magnetic bead panel, Aβ40"}, "Aβ42": {"test_system": "Aβ42", "assay": "Neurodegenerative disease magnetic bead panel, Aβ42", "conditions": "150 mg group"}}, "note": "“And” between values parts separate entries of the source, which are not always exact repeats. Equal entries are not always repeated. “Also recorded” adds a separate entry of the source."}
{"smiles": "Cc1cn(-c2cc(NC(=O)c3ccc(C)c(Nc4nccc(-c5cccnc5)n4)c3)cc(C(F)(F)F)c2)cn1", "note": "[Nilotinib]", "values": [{"measurement": "MMSE score", "setting": "PDD or DLB participants [1]; 300 ng (sub-heading as printed) oral daily, Week-12", "value": "29 and 26 and 25 and 28 and 1 and 6"}, {"measurement": "MMSE score", "setting": "PDD or DLB participants [1]; 300 ng (sub-heading as printed) oral daily, Week-16", "value": "27 and 29 and 25 and 14 and 6 and 12"}, {"measurement": "MMSE score", "setting": "PDD or DLB participants [1]; 300 ng (sub-heading as printed) oral daily, Week-20", "value": "26 and 30 and 25 and 24 and 2 and 6"}, {"measurement": "MMSE score", "setting": "PDD or DLB participants [1]; 300 ng (sub-heading as printed) oral daily, Week-24", "value": "28 and 30 and 25 and 26 and 5 and 9"}, {"measurement": "MMSE score, AVG", "setting": "PDD or DLB participants [1]; 150 mg oral daily, Week-4", "value": 17.4}, {"measurement": "MMSE score", "setting": "PDD or DLB participants [1]; 150 mg oral daily, Week-4", "value": "20 and 0 and 11 and 28"}, {"measurement": "MMSE score, AVG", "setting": "PDD or DLB participants [1]; 150 mg oral daily, Week-8", "value": 18}, {"measurement": "MMSE score", "setting": "PDD or DLB participants [1]; 150 mg oral daily, Week-8", "value": "22 and 1 and 11 and 29 and 27"}, {"measurement": "MMSE score, AVG", "setting": "PDD or DLB participants [1]; 150 mg oral daily, Week-12", "value": 18}, {"measurement": "MMSE score", "setting": "PDD or DLB participants [1]; 150 mg oral daily, Week-12", "value": "21 and 1 and 11 and 29 and 28"}, {"measurement": "MMSE score, AVG", "setting": "PDD or DLB participants [1]; 150 mg oral daily, Week-16", "value": 18.6}, {"measurement": "MMSE score", "setting": "PDD or DLB participants [1]; 150 mg oral daily, Week-16", "value": "26 and 1 and 8 and 30 and 28"}, {"measurement": "MMSE score, AVG", "setting": "PDD or DLB participants [1]; 150 mg oral daily, Week-20", "value": 18.4}, {"measurement": "MMSE score", "setting": "PDD or DLB participants [1]; 150 mg oral daily, Week-20", "value": "26 and 1 and 10 and 30 and 25"}, {"measurement": "MMSE score, AVG", "setting": "PDD or DLB participants [1]; 150 mg oral daily, Week-24", "value": 19.25}, {"measurement": "MMSE score", "setting": "PDD or DLB participants [1]; 150 mg oral daily, Week-24", "value": "23 and 2 and 29"}, {"measurement": "Average increase in MMSE", "setting": "PDD or DLB participants [1]; 150 mg oral daily", "value": 3.85, "unit": "points"}, {"measurement": "Average increase in MMSE", "setting": "PDD or DLB participants [1]; 300 mg oral daily", "value": 3.5, "unit": "points"}, {"measurement": "SCOPA-Cog (**/43) score, AVG", "setting": "PDD or DLB participants [2]; 150 mg oral daily, Week-8, group AVG (Screening AVG 9.4)", "value": 10}, {"measurement": "SCOPA-Cog (**/43) score", "setting": "PDD or DLB participants [2]; 150 mg oral daily, Week-8", "value": "5 and 0 and 4 and 23 and 18"}, {"measurement": "SCOPA-Cog (**/43) score, AVG", "setting": "PDD or DLB participants [2]; 150 mg oral daily, Week-20, group AVG (Screening AVG 9.4)", "value": 9.6}, {"measurement": "SCOPA-Cog (**/43) score", "setting": "PDD or DLB participants [2]; 150 mg oral daily, Week-20", "value": "3 and 1 and 0 and 26 and 18"}, {"measurement": "SCOPA-Cog (**/43) score, AVG", "setting": "PDD or DLB participants [2]; 150 mg oral daily, Week-24, group AVG (Screening AVG 9.4)", "value": 11.25}, {"measurement": "SCOPA-Cog (**/43) score", "setting": "PDD or DLB participants [2]; 150 mg oral daily, Week-24", "value": "4 and 0 and 23 and 18"}, {"measurement": "Average increase in SCOPA-Cog", "setting": "PDD or DLB participants [2]; 150 mg oral daily", "value": 1.85, "unit": "points"}, {"measurement": "SCOPA-Cog (**/43) score, AVG", "setting": "PDD or DLB participants [2]; 300 mg oral daily, Week-8, group AVG (Screening AVG 10.33)", "value": 12.17}, {"measurement": "SCOPA-Cog (**/43) score", "setting": "PDD or DLB participants [2]; 300 mg oral daily, Week-8", "value": "22 and 30 and 11 and 9 and 0 and 1"}, {"measurement": "SCOPA-Cog (**/43) score, AVG", "setting": "PDD or DLB participants [2]; 300 mg oral daily, Week-20, group AVG (Screening AVG 10.33)", "value": 13.3}, {"measurement": "SCOPA-Cog (**/43) score", "setting": "PDD or DLB participants [2]; 300 mg oral daily, Week-20", "value": "21 and 30 and 19 and 10 and 0"}, {"measurement": "SCOPA-Cog (**/43) score, AVG", "setting": "PDD or DLB participants [2]; 300 mg oral daily, Week-24, group AVG (Screening AVG 10.33)", "value": 12.33}, {"measurement": "SCOPA-Cog (**/43) score", "setting": "PDD or DLB participants [2]; 300 mg oral daily, Week-24", "value": "22 and 31 and 10 and 0 and 1"}, {"measurement": "Average increase in SCOPA-Cog", "setting": "PDD or DLB participants [2]; 300 mg oral daily", "value": 2, "unit": "points"}, {"measurement": "Serious adverse events (one participant each)", "setting": "PDD or DLB participants [3]; 150 mg group, n = 5", "value": "hospitalized with pneumonia and UTI"}, {"measurement": "Serious adverse events (one participant each)", "setting": "PDD or DLB participants [3]; 300 mg group, n = 7", "value": "withdrawn at week 4 and diagnosed with myocardial infarct and left bundle block; also recorded: hospitalized with urinary tract infection (UTI)"}, {"measurement": "Safety and tolerability", "setting": "PDD or DLB participants [3]; once daily oral 150 mg or 300 mg, subjects with PDD or DLB", "value": "may be safe and tolerated"}, {"measurement": "QTc finding in participant NIL 8", "setting": "PDD or DLB participants [4]; 150 mg group", "value": "slight QTc prolongation >450 ms at week 8"}, {"measurement": "QTc finding in participant NIL 15", "setting": "PDD or DLB participants [4]; 300 mg group", "value": "two episodes of QTc prolongation >450 ms at week 2 and week 8"}, {"measurement": "AEs below normal range of alanine aminotransferase (ALT) level (<100%)", "setting": "PDD or DLB participants [5]", "value": "three"}, {"measurement": "CSF homovanillic acid (HVA) vs baseline", "setting": "homovanillic acid (HVA); 150 mg group, 2 months, t-test", "value": "significantly increased"}, {"measurement": "CSF homovanillic acid (HVA) vs baseline", "setting": "homovanillic acid (HVA); 150 mg group, 6 months", "value": "remained elevated (non-significant)"}, {"measurement": "CSF homovanillic acid (HVA) vs baseline", "setting": "homovanillic acid (HVA); 300 mg group, 6 months", "value": "significantly increased"}, {"measurement": "Plasma α-synuclein at 6 months compared to 2 months", "setting": "α-synuclein; 150 mg group", "value": "significantly higher"}, {"measurement": "CSF α-synuclein vs baseline", "setting": "α-synuclein; 150 mg group, 2 and 6 months", "value": "slightly reduced"}, {"measurement": "Plasma α-synuclein vs baseline", "setting": "α-synuclein; 150 mg group", "value": "slightly reduced"}, {"measurement": "CSF α-synuclein at 2 months compared to 6 months", "setting": "α-synuclein; 150 mg group, t-test", "value": "significantly (t-test) lower"}, {"measurement": "Plasma α-synuclein vs baseline", "setting": "α-synuclein; 300 mg group", "value": "significantly reduced"}, {"measurement": "Plasma α-synuclein", "setting": "α-synuclein; 300 mg group, 6 months", "value": "returned to baseline"}, {"measurement": "CSF α-synuclein", "setting": "α-synuclein; 300 mg group, between baseline, 2 and 6 months", "value": "unaltered"}, {"measurement": "CSF DJ-1", "setting": "DJ-1; 150 mg group", "value": "trended towards a decrease"}, {"measurement": "CSF DJ-1 vs baseline", "setting": "DJ-1; 300 mg group, six months", "value": "significantly reduced"}, {"measurement": "CSF S100B level", "setting": "S100B; 150 mg group", "value": "gradually reduced"}, {"measurement": "CSF S100B level", "setting": "S100B; 300 mg group", "value": "gradually reduced"}, {"measurement": "CSF NSE level vs baseline", "setting": "[6]; 150 mg group", "value": "significantly reduced"}, {"measurement": "CSF NSE level vs baseline", "setting": "[6]; 300 mg group", "value": "significantly reduced"}, {"measurement": "CSF total tau vs baseline", "setting": "total tau; 150 mg group, 2 months", "value": "significantly reduced"}, {"measurement": "CSF total tau vs baseline", "setting": "total tau; 300 mg group, 6 months", "value": "significantly reduced"}, {"measurement": "CSF Aβ40", "setting": "Aβ40; 150 mg group", "value": "No changes"}, {"measurement": "CSF Aβ40 vs baseline", "setting": "Aβ40; 300 mg group, 6 months", "value": "significantly reduced"}, {"measurement": "CSF Aβ42", "setting": "Aβ42", "value": "No changes"}]}
